How the values were obtained:
HCT-116 [1] = assay: Cytotoxicity against human HCT116 cells at 3 uM after 48 hrs by WST-1 assay; assay type: functional
How it was run: (§1)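 Cells from ATCC were grown in DMEM with 10% heat-inactivated FBS at 37 °C in 5% CO2. Log-phase cells were seeded at 5 × 10^3 per well and left to recover overnight. They were then exposed to a range of compound concentrations for 48 h, with 0.2% DMSO as the vehicle control. CCK-8 (WST) reagent was added for 2 h and absorbance was measured.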

HCT-116 [2] = assay: Cytotoxicity against human HCT116 cells at 0.3 uM after 48 hrs by WST-1 assay; assay type: functional; how it was run: as §1
MCF-10A [3] = assay: Cytotoxicity against human MCF10A cells at 10 uM after 48 hrs by WST1 assay; assay type: cell-based
Calu-1 [4] = assay: Cytotoxicity against human Calu1 cells at 30 uM after 48 hrs by WST-1 assay; assay type: functional; how it was run: as §1
ACHN [5] = assay: Cytotoxicity against human ACHN cells at 10 uM after 48 hrs by WST-1 assay; assay type: functional; how it was run: as §1
MCF-10A [6] = assay: Cytotoxicity against human MCF10A cells at 1 uM after 48 hrs by WST1 assay; assay type: cell-based
Calu-1 [7] = assay: Cytotoxicity against human Calu1 cells at 0.01 uM after 48 hrs by WST-1 assay; assay type: functional; how it was run: as §1
NCI-H460 [8] = assay: Cytotoxicity against human NCI-H460 cells at 3 uM after 48 hrs by WST-1 assay; assay type: functional
How it was run: (§2)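 Cells from ATCC, grown in DMEM with 10% heat-inactivated FBS at 37 °C in humidified 5% CO2. Log-phase cells seeded at 5 × 10^3 cells/well and left to recover overnight, then exposed to varying compound concentrations for 48 h. Controls received medium with 0.2% DMSO vehicle. CCK-8 ([…]) reagent added at 5 µL/well for 2 h, then absorbance read.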

HCT-116 [9] = assay: Cytotoxicity against human HCT116 cells at 10 uM after 48 hrs by WST-1 assay; assay type: functional; how it was run: as §1
HCT-116 [10] = assay: Cytotoxicity against human HCT116 cells at 0.1 uM after 48 hrs by WST-1 assay; assay type: functional; how it was run: as §1
ACHN [11] = assay: Cytotoxicity against human ACHN cells at 30 uM after 48 hrs by WST-1 assay; assay type: functional; how it was run: as §1
HCT-116 [12] = assay: Cytotoxicity against human HCT116 cells at 0.01 uM after 48 hrs by WST-1 assay; assay type: functional; how it was run: as §1
Calu-1 [13] = assay: Cytotoxicity against human Calu1 cells at 1 uM after 48 hrs by WST-1 assay; assay type: functional; how it was run: as §1
NCI-H460 [14] = assay: Cytotoxicity against human NCI-H460 cells at 1 uM after 48 hrs by WST-1 assay; assay type: functional; how it was run: as §2
ACHN [15] = assay: Cytotoxicity against human ACHN cells at 1 uM after 48 hrs by WST-1 assay; assay type: functional; how it was run: as §1
PANC-1 [16] = assay: Cytotoxicity against human PANC1 cells at 10 uM after 48 hrs by WST-1 assay; assay type: functional; how it was run: as §2
ACHN [17] = assay: Cytotoxicity against human ACHN cells at 0.1 uM after 48 hrs by WST-1 assay; assay type: functional; how it was run: as §1
MCF-10A [18] = assay: Cytotoxicity against human MCF10A cells at 3 uM after 48 hrs by WST1 assay; assay type: cell-based
Calu-1 [19] = assay: Cytotoxicity against human Calu1 cells after 48 hrs by WST-1 assay; assay type: functional, cell-based; conditions: Calu-1, 48 h; how it was run: as §1
ACHN [20] = assay: Cytotoxicity against human ACHN cells at 0.3 uM after 48 hrs by WST-1 assay; assay type: functional; how it was run: as §1
PANC-1 [21] = assay: Cytotoxicity against human PANC1 cells at 0.3 uM after 48 hrs by WST-1 assay; assay type: functional; how it was run: as §2
NCI-H460 [22] = assay: Cytotoxicity against human NCI-H460 cells at 0.1 uM after 48 hrs by WST-1 assay; assay type: functional; how it was run: as §2
PANC-1 [23] = assay: Cytotoxicity against human PANC1 cells at 1 uM after 48 hrs by WST-1 assay; assay type: functional; how it was run: as §2
PANC-1 [24] = assay: Cytotoxicity against human PANC1 cells at 0.1 uM after 48 hrs by WST-1 assay; assay type: functional; how it was run: as §2
MCF-10A [25] = assay: Cytotoxicity against human MCF10A cells at 30 uM after 48 hrs by WST1 assay; assay type: cell-based
MCF-10A [26] = assay: Cytotoxicity against human MCF10A cells at 0.1 uM after 48 hrs by WST1 assay; assay type: cell-based
HCT-116 [27] = assay: Cytotoxicity against human HCT116 cells after 48 hrs by WST-1 assay; assay type: functional, cell-based; conditions: HCT-116, 48 h; how it was run: as §1
HCT-116 [28] = assay: Cytotoxicity against human HCT116 cells at 0.03 uM after 48 hrs by WST-1 assay; assay type: functional; how it was run: as §1
ACHN [29] = assay: Cytotoxicity against human ACHN cells after 48 hrs by WST-1 assay; assay type: functional, cell-based; how it was run: as §1
NCI-H460 [30] = assay: Cytotoxicity against human NCI-H460 cells at 0.3 uM after 48 hrs by WST-1 assay; assay type: functional; how it was run: as §2
ACHN [31] = assay: Cytotoxicity against human ACHN cells at 0.03 uM after 48 hrs by WST-1 assay; assay type: functional; how it was run: as §1
NCI-H460 [32] = assay: Cytotoxicity against human NCI-H460 cells at 0.01 uM after 48 hrs by WST-1 assay; assay type: functional; how it was run: as §2
HCT-116 [33] = assay: Cytotoxicity against human HCT116 cells at 30 uM after 48 hrs by WST-1 assay; assay type: functional; how it was run: as §1
PANC-1 [34] = assay: Cytotoxicity against human PANC1 cells at 3 uM after 48 hrs by WST-1 assay; assay type: functional; how it was run: as §2
MCF-10A [35] = assay: Cytotoxicity against human MCF10A cells at 0.03 uM after 48 hrs by WST1 assay; assay type: cell-based
MCF-10A [36] = assay: Cytotoxicity against human MCF10A cells at 0.01 uM after 48 hrs by WST1 assay; assay type: cell-based
NCI-H460 [37] = assay: Cytotoxicity against human NCI-H460 cells at 30 uM after 48 hrs by WST-1 assay; assay type: functional; how it was run: as §2
ACHN [38] = assay: Cytotoxicity against human ACHN cells at 0.01 uM after 48 hrs by WST-1 assay; assay type: functional; how it was run: as §1
Calu-1 [39] = assay: Cytotoxicity against human Calu1 cells at 3 uM after 48 hrs by WST-1 assay; assay type: functional; how it was run: as §1
PANC-1 [40] = assay: Cytotoxicity against human PANC1 cells at 30 uM after 48 hrs by WST-1 assay; assay type: functional; how it was run: as §2
Calu-1 [41] = assay: Cytotoxicity against human Calu1 cells at 0.3 uM after 48 hrs by WST-1 assay; assay type: functional; how it was run: as §1
PANC-1 [42] = assay: Cytotoxicity against human PANC1 cells after 48 hrs by WST-1 assay; assay type: functional, cell-based; conditions: PANC-1, 48 h; how it was run: as §2
Calu-1 [43] = assay: Cytotoxicity against human Calu1 cells at 10 uM after 48 hrs by WST-1 assay; assay type: functional; how it was run: as §1
Calu-1 [44] = assay: Cytotoxicity against human Calu1 cells at 0.1 uM after 48 hrs by WST-1 assay; assay type: functional; how it was run: as §1
NCI-H460 [45] = assay: Cytotoxicity against human NCI-H460 cells at 0.03 uM after 48 hrs by WST-1 assay; assay type: functional; how it was run: as §2
PANC-1 [46] = assay: Cytotoxicity against human PANC1 cells at 0.01 uM after 48 hrs by WST-1 assay; assay type: functional; how it was run: as §2
HCT-116 [47] = assay: Cytotoxicity against human HCT116 cells at 1 uM after 48 hrs by WST-1 assay; assay type: functional; how it was run: as §1
PANC-1 [48] = assay: Cytotoxicity against human PANC1 cells at 0.03 uM after 48 hrs by WST-1 assay; assay type: functional; how it was run: as §2
MCF-10A [49] = assay: Cytotoxicity against human MCF10A cells at 0.3 uM after 48 hrs by WST1 assay; assay type: cell-based
ACHN [50] = assay: Cytotoxicity against human ACHN cells at 3 uM after 48 hrs by WST-1 assay; assay type: functional; how it was run: as §1
NCI-H460 [51] = assay: Cytotoxicity against human NCI-H460 cells after 48 hrs by WST-1 assay; assay type: functional, cell-based; conditions: NCI-H460, 48 h; how it was run: as §2
MCF-10A [52] = assay: Cytotoxicity against human MCF10A cells after 48 hrs by WST1 assay; assay type: cell-based
NCI-H460 [53] = assay: Cytotoxicity against human NCI-H460 cells at 10 uM after 48 hrs by WST-1 assay; assay type: functional; how it was run: as §2
Calu-1 [54] = assay: Cytotoxicity against human Calu1 cells at 0.03 uM after 48 hrs by WST-1 assay; assay type: functional; how it was run: as §1
NCI-H460 [55] = assay: Cytotoxicity against human NCI-H460 cells at 1000 nM after 48 hrs by WST-1 assay; assay type: functional; how it was run: as §2
HCT-116 [56] = assay: Cytotoxicity against human HCT116 cells at 1000 nM after 48 hrs by WST-1 assay; assay type: functional; how it was run: as §1
PANC-1 [57] = assay: Cytotoxicity against human PANC1 cells at 1000 nM after 48 hrs by WST-1 assay; assay type: functional; how it was run: as §2
ACHN [58] = assay: Cytotoxicity against human ACHN cells at 1000 nM after 48 hrs by WST-1 assay; assay type: functional; how it was run: as §1
Calu-1 [59] = assay: Cytotoxicity against human Calu1 cells at 1000 nM after 48 hrs by WST-1 assay; assay type: functional; how it was run: as §1

CCOC(=O)C(C)C(=O)c1cnccn1 (centres undefined)
Activity (HCT-116 [1]): 92.2%
Activity (HCT-116 [2]): 32.3%
Activity (MCF-10A [3]): 39.1%
Activity (Calu-1 [4]): 99.2%
Activity (ACHN [5]): 67.4%
Activity (MCF-10A [6]): 6.3%
Activity (Calu-1 [7]): 1.5%
Activity (NCI-H460 [8]): 55%
Activity (HCT-116 [9]): 90%
Activity (HCT-116 [10]): 26.9%
Activity (ACHN [11]): 82.3%
Activity (HCT-116 [12]): 9.4%
Activity (Calu-1 [13]): 22.8%
Activity (NCI-H460 [14]): 44.6%
Activity (ACHN [15]): 46.2%
Activity (PANC-1 [16]): 92.1%
Activity (ACHN [17]): 19%
Activity (MCF-10A [18]): 24%
IC50 (Calu-1 [19]): 2800 nM
Activity (ACHN [20]): 27.9%
Activity (PANC-1 [21]): 15.9%
Activity (NCI-H460 [22]): 14.2%
Activity (PANC-1 [23]): 29.2%
Activity (PANC-1 [24]): 13.6%
Activity (MCF-10A [25]): 82.8%
Activity (MCF-10A [26]): -9.5%
IC50 (HCT-116 [27]): 1300 nM
Activity (HCT-116 [28]): 18.8%
IC50 (ACHN [29]): 3000 nM
Activity (NCI-H460 [30]): 38.6%
Activity (ACHN [31]): -28.9%
Activity (NCI-H460 [32]): 3.6%
Activity (HCT-116 [33]): 100%
Activity (PANC-1 [34]): 67.8%
Activity (MCF-10A [35]): -14.1%
Activity (MCF-10A [36]): -15.2%
Activity (NCI-H460 [37]): 100%
Activity (ACHN [38]): -23.4%
Activity (Calu-1 [39]): 60.8%
Activity (PANC-1 [40]): 100%
Activity (Calu-1 [41]): 9.4%
IC50 (PANC-1 [42]): 2900 nM
Activity (Calu-1 [43]): 85.3%
Activity (Calu-1 [44]): 6.7%
Activity (NCI-H460 [45]): 6.7%
Activity (PANC-1 [46]): 8.3%
Activity (HCT-116 [47]): 44.8%
Activity (PANC-1 [48]): 10%
Activity (MCF-10A [49]): -6.8%
Activity (ACHN [50]): 51.6%
IC50 (NCI-H460 [51]): 3000 nM
IC50 (MCF-10A [52]): 21200 nM
Activity (NCI-H460 [53]): 87%
Activity (Calu-1 [54]): 2.9%

CN1CC[C@H](c2c(O)cc(O)c3c(=O)cc(-c4ccccc4Cl)oc23)[C@H](O)C1 [ALVOCIDIB]
Activity (NCI-H460 [55]): 71%
Activity (HCT-116 [56]): 78%
Activity (PANC-1 [57]): 74%
Activity (ACHN [58]): 71%
Activity (Calu-1 [59]): 88%

Nc1ccn([C@@H]2O[C@H](CO)[C@@H](O)C2(F)F)c(=O)n1 [GEMCITABINE]
Activity (NCI-H460 [55]): 73%
Activity (HCT-116 [56]): 74%
Activity (PANC-1 [57]): 79%
Activity (ACHN [58]): 73%
Activity (Calu-1 [59]): 71%
